How the values were obtained:
[1] = Inhibition of MST4/YSK1 in human HeLa cells lysate pre incubated for 15 mins followed by ATP acyl phosphate probe addition and measured after 10 mins by LC-MS/MS analysis; type: subcellular
SRSF protein kinase 1 = SRSF protein kinase 1 (Homo sapiens, UniProt Q96SB4); test: Inhibition of SRPK1 in human HeLa cells lysate pre incubated for 15 mins followed by ATP acyl phosphate probe addition and measured after 10 mins by LC-MS/MS analysis; type: subcellular
[2] = Inhibition of MSK1/2 in human HeLa cells lysate pre incubated for 15 mins followed by ADP acyl phosphate probe addition and measured after 10 mins by LC-MS/MS analysis; type: subcellular
[3] = molecular target: T1, Dual specificity mitogen-activated protein kinase kinase 6 (Homo sapiens) (UniProt P52564); test: Inhibition of MAP2K6 in human HeLa cells lysate at 10 uM pre incubated for 15 mins followed by ADP acyl phosphate probe addition and measured after 10 mins by LC-MS/MS analysis relative to control; type: subcellular; settings: time 25.0 min
T1 sequence (whole entry): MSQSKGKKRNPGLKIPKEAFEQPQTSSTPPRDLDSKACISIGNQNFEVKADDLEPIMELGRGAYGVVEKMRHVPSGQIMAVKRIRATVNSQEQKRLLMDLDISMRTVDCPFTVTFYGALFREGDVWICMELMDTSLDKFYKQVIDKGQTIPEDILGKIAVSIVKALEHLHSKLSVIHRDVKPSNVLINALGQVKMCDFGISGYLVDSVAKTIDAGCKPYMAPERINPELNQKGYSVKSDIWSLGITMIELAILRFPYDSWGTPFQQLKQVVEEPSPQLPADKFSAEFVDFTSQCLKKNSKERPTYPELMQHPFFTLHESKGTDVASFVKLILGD

[4] = molecular target: T2, Aurora kinase A (Homo sapiens) (UniProt O14965); test: Inhibition of AurA in human HeLa cells lysate at 50 uM pre incubated for 15 mins followed by ATP acyl phosphate probe addition and measured after 10 mins by LC-MS/MS analysis relative to control; type: subcellular; settings: time 25.0 min
T2 sequence (whole entry): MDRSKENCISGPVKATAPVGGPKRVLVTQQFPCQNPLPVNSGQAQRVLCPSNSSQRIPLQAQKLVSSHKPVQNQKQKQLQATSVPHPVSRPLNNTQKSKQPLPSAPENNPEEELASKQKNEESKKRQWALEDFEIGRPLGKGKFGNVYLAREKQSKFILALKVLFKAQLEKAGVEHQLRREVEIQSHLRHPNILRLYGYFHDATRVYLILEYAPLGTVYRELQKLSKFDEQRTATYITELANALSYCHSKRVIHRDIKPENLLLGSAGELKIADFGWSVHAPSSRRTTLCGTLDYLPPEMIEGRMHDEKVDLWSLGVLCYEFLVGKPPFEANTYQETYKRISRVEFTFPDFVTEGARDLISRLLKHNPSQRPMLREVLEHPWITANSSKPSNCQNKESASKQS
Procedure, shortened: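 KiNativ-type profiling in HeLa lysate (5 mg/mL total protein). Lysate preincubated 15 min with inhibitor at 50, 10, 2, 0.8 or 0 μM, then ATP or ADP acylphosphate probe added (5 μM final) for 10 min. Reaction stopped with urea and analysed by targeted MS, using up to four fragment ions per kinase peptide-probe conjugate. % inhibition calculated against untreated lysate. Duplicate reactions.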

[5] = Inhibition of MAP3K5/MAP3K6/MAP3K15 in human HeLa cells lysate at 10 uM pre incubated for 15 mins followed by ATP acyl phosphate probe addition and measured after 10 mins by LC-MS/MS analysis relative to control; settings: 25 min, condition cancer
[6] = molecular target: Mitogen-activated protein kinase kinase kinase 5 (Homo sapiens) (UniProt Q99683); test: Inhibition of MAP3K5 in human HeLa cells lysate at 10 uM pre incubated for 15 mins followed by ATP acyl phosphate probe addition and measured after 10 mins by LC-MS/MS analysis relative to control; type: subcellular; settings: time 25.0 min
[7] = molecular target: Mitogen-activated protein kinase kinase kinase 20 (Homo sapiens, UniProt Q9NYL2); test: Inhibition of ZAK in human HeLa cells lysate at 2 uM pre incubated for 15 mins followed by ATP acyl phosphate probe addition and measured after 10 mins by LC-MS/MS analysis relative to control; type: subcellular; settings: time 25.0 min
[8] = molecular target: T3, Phosphorylase b kinase gamma catalytic chain, liver/testis isoform (Homo sapiens) (UniProt P15735); test: Inhibition of PHKg2 in human HeLa cells lysate at 2 uM pre incubated for 15 mins followed by ATP acyl phosphate probe addition and measured after 10 mins by LC-MS/MS analysis relative to control; type: subcellular; settings: time 25.0 min
T3 sequence (whole entry): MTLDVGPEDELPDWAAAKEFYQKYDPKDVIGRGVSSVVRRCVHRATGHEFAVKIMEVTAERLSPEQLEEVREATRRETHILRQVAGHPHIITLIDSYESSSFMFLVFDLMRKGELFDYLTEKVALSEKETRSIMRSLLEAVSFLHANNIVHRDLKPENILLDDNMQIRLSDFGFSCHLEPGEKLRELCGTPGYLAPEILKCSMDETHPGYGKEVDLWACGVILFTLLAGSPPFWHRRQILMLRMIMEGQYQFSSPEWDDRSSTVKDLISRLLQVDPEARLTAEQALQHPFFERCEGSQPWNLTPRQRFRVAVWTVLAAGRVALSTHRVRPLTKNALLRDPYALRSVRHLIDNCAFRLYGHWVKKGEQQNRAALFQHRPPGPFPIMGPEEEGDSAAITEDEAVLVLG

[9] = molecular target: Phosphatidylinositol 5-phosphate 4-kinase type-2 beta (Homo sapiens) (UniProt P78356); test: Inhibition of PIP5K2B in human HeLa cells lysate at 2 uM pre incubated for 15 mins followed by ATP acyl phosphate probe addition and measured after 10 mins by LC-MS/MS analysis relative to control; type: subcellular; settings: time 25.0 min
Wee1-like protein kinase = Wee1-like protein kinase (Homo sapiens, UniProt P30291); test: Inhibition of Wee1 in human HeLa cells lysate at 2 uM pre incubated for 15 mins followed by ATP acyl phosphate probe addition and measured after 10 mins by LC-MS/MS analysis relative to control; type: subcellular; settings: time 25.0 min
[10] = Inhibition of HGK/MINK/TNIK in human HeLa cells lysate at 2 uM pre incubated for 15 mins followed by ATP acyl phosphate probe addition and measured after 10 mins by LC-MS/MS analysis relative to control; settings: 25 min, condition cancer
[11] = molecular target: Microtubule-associated serine/threonine-protein kinase 3 (Homo sapiens, UniProt O60307); test: Inhibition of MAST3 in human HeLa cells lysate at 2 uM pre incubated for 15 mins followed by ATP acyl phosphate probe addition and measured after 10 mins by LC-MS/MS analysis relative to control; type: subcellular; settings: time 25.0 min
[12] = Cardiotoxicity in C57Bl/6 mouse assessed as vasculature instability in heart at 50 mg/kg, ip for 14 days by TUNEL assay; type: toxicity, organism-based; settings: in vivo, 336 h, time 14 day
Procedure, shortened: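 Mice were dosed i.p. at 50 mg/kg over 14 days. Heart sections from treated and control mice were stained by immunofluorescence for CD31 and by TUNEL, with DNase-treated sections as the TUNEL positive control.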

[13] = Toxicity in C57Bl/6 mouse assessed as effect on calcium level at 50 mg/kg, ip for 14 days (reference value: 9.9 mg/dl); type: organism-based; settings: in vivo, 336 h, time 14 day

Sequence of Microtubule-associated serine/threonine-protein kinase 3 (O60307 whole entry): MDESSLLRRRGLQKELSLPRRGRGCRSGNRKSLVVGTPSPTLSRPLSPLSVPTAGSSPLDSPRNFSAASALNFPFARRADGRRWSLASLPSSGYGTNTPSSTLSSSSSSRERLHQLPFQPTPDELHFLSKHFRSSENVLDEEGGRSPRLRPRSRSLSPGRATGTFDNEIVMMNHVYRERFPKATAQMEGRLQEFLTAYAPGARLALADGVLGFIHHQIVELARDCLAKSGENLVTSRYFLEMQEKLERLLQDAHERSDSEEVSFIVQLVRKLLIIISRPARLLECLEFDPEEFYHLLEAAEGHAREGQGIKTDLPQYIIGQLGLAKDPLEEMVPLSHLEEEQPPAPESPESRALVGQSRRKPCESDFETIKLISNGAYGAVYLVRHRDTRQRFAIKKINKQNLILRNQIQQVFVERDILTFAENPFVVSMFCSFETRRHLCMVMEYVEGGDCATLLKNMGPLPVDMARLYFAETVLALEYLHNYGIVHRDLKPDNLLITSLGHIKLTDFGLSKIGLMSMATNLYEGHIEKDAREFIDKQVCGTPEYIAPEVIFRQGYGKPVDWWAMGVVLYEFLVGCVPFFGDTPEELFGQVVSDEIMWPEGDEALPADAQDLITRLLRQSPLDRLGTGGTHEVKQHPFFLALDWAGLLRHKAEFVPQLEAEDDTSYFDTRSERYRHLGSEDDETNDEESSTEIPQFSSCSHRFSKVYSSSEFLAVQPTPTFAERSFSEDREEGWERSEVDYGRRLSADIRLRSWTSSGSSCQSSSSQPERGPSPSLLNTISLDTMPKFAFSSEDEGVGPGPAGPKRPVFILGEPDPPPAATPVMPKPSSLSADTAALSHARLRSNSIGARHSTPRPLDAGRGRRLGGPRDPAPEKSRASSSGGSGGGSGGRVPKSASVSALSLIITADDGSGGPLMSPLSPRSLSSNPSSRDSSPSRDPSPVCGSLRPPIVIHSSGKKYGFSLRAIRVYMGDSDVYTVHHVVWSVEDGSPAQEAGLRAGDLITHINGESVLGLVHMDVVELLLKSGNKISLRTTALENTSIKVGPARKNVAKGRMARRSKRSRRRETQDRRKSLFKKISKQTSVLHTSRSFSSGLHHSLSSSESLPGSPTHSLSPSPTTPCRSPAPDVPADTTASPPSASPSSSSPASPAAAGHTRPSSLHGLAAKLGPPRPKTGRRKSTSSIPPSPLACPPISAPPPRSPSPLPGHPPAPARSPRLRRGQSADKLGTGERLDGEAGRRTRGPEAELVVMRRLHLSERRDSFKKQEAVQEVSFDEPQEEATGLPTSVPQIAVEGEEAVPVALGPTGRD
Sequence of SRSF protein kinase 1 (Q96SB4 whole entry): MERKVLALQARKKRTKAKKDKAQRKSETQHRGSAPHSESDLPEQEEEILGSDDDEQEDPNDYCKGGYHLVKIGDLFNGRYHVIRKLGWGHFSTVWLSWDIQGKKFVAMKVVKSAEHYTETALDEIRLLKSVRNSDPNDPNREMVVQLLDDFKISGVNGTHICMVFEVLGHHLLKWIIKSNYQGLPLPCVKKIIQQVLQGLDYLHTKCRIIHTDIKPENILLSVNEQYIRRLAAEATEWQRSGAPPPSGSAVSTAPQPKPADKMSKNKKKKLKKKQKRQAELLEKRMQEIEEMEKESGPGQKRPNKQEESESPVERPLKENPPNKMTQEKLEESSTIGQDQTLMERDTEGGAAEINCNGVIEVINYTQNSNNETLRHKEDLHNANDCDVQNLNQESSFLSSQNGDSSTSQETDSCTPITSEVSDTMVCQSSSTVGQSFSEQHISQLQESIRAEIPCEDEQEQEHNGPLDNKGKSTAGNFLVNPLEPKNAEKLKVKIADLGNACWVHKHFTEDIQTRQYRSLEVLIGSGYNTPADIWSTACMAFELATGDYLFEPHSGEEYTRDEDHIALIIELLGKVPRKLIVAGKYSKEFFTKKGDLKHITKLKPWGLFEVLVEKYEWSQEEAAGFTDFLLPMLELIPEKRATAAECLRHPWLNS
Sequence of Mitogen-activated protein kinase kinase kinase 5 (Homo sapiens) (Q99683 whole entry): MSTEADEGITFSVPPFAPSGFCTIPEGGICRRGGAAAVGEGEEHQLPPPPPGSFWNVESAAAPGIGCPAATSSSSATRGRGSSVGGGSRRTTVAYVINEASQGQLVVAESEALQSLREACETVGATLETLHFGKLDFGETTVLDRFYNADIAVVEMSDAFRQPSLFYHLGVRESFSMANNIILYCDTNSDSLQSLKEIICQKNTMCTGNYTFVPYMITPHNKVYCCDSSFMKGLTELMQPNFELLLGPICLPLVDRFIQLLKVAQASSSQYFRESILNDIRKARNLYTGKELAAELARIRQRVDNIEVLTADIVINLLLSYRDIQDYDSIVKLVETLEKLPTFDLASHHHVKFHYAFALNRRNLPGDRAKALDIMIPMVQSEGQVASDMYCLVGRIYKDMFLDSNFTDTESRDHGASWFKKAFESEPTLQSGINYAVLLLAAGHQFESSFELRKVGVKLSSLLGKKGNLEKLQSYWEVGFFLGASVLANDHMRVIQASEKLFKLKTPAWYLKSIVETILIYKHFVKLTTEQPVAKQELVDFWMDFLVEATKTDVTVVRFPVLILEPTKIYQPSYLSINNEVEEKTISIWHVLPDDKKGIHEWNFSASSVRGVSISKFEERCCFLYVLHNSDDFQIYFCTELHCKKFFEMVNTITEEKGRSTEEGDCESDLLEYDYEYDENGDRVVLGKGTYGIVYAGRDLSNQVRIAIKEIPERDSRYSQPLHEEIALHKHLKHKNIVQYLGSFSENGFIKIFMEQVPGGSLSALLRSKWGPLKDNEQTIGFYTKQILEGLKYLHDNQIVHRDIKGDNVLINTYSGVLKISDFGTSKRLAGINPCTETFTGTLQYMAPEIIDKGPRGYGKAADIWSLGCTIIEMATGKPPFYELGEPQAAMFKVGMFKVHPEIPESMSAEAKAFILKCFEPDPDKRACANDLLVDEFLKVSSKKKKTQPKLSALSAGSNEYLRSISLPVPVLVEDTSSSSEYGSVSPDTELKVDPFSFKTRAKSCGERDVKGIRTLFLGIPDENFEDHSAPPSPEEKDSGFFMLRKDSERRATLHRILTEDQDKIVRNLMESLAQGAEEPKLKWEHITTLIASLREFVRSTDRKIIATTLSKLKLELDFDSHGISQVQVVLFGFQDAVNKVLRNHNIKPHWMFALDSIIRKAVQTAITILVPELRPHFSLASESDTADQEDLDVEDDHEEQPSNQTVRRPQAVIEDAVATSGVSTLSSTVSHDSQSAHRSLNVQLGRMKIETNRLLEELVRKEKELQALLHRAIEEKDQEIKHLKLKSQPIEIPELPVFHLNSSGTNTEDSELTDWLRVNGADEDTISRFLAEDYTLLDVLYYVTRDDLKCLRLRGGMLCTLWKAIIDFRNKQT
Sequence of Mitogen-activated protein kinase kinase kinase 20 (Q9NYL2 2-800 limits assumed): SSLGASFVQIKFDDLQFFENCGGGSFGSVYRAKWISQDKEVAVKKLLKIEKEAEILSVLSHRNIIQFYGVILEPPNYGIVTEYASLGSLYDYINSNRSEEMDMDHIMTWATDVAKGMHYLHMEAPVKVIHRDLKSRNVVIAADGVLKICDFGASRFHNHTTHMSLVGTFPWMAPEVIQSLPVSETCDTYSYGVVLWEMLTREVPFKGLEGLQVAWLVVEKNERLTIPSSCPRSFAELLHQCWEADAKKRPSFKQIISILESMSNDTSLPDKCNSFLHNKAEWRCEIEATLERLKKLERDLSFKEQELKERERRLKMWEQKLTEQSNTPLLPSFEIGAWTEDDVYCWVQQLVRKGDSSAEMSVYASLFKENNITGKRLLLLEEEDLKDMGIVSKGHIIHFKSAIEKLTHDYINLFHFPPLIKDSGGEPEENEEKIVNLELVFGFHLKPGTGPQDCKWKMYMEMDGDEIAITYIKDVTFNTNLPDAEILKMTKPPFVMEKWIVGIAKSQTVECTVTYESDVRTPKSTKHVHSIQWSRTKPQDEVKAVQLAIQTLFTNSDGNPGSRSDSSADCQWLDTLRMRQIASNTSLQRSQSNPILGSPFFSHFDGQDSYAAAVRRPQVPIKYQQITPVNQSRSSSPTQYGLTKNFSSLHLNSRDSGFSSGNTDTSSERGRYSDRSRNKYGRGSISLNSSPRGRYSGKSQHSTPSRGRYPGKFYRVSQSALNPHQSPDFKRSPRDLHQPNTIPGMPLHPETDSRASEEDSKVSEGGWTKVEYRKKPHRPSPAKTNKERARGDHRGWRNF
Sequence of Phosphatidylinositol 5-phosphate 4-kinase type-2 beta (Homo sapiens) (P78356 whole entry): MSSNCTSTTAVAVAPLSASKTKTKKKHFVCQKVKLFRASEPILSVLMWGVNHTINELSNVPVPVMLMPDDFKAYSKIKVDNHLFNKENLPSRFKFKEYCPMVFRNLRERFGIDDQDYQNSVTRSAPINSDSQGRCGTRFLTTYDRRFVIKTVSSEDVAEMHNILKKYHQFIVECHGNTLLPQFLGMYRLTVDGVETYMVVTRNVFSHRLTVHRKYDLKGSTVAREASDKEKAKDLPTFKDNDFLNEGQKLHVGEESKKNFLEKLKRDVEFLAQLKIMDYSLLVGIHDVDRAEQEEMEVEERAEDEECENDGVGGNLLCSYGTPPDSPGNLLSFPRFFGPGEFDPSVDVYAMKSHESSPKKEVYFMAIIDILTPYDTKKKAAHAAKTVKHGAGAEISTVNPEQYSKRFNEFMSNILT

Which IC50 [1] does the source give for `CCOc1cc(N2CCC(O)CC2)ccc1Nc1ncc2c(n1)N(C)c1ccccc1C(=O)N2C` here?
Its IC50 is greater than 50 µM.

And the IC50 (SRSF protein kinase 1)?
The IC50 was greater than 50 µM.

And the IC50 [2]?
Its IC50 is greater than 50 µM.

And the inhibition [3]?
The inhibition was 5.6%.

What about the inhibition [4] of the same compound?
The inhibition was 13.1%.

What about the inhibition at 10 µM [5] of the same compound?
The inhibition at 10 µM was 1.4%.

What about the inhibition [6] of the same compound?
The inhibition was 12.5%.

And the inhibition [7]?
Its inhibition is 31.5%.

And the inhibition [8]?
Its inhibition is 3.7%.

What about the inhibition [9] of the same compound?
The inhibition was -2.7%.

And the inhibition (Wee1-like protein kinase)?
Its inhibition is -5.2%.

And the inhibition at 2 µM [10]?
Its inhibition at 2 µM is -5.2%.

What about the inhibition [11] of the same compound?
The inhibition was 2%.

And the Activity [12]?
The Activity was “Non-Toxic”.

And the Activity [13]?
The Activity was 9.1 mg/dL.

Source: ChEMBL document CHEMBL5661979, “Pharmacological inhibition of BMK1 suppresses tumor growth through promyelocytic leukemia protein” (Cancer Cell, 2010)
